Consider one molecule from ChEMBL document CHEMBL4477210, “Gramine Derivatives Targeting Ca(2+) Channels and Ser/Thr Phosphatases: A New Dual Strategy for the Treatment of Neurodegenerative Diseases” (J Med Chem, 2016).

The test system of data set [1] is Voltage-gated calcium channel. The data set can be described thus: Inhibition of VGCC in human SHSY-5Y cells assessed as reduction of K+-evoked cytosolic ca2+ at 1 uM incubated for 10 mins prior to KCl addition by Fluo-4-AM probe-based fluorescence analysis. The data set is classed as cell-based. In a few lines: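 SH-SY5Y cells at confluence (48 h after seeding) loaded with 10 μM Fluo-4/AM plus 0.2% pluronic in Krebs–HEPES (pH 7.4) for 45 min at 37 °C, then washed. Compound at 1 μM for 10 min, then KCl 70 mM. Ex 485/em 520 nm; signal normalized to Fmax (Triton X-100) minus Fmin (MnCl2). At least six experiments versus K+ response without compound.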

The species named for data set [2] is Homo sapiens. The data set can be described thus: Suppression of okadaic acid-induced inhibition of PP1/PP2A in human SHSY-5Y cells at 0.1 uM using pNPP as substrate assessed as remaining total phosphatase activity incubated for 30 mins by colorimetric assay (reference value: 68 +/- 2%). The data set is classed as cell-based. An outline of the steps: (§1)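 SH-SY5Y cells treated with compound at 0.1 μM plus okadaic acid 15 nM (24 h preincubation, then coincubation). Medium removed; assay buffer with pNPP (10 mM) added, 30 min at 37 °C in the dark, absorbance at 405 nm. For Ser/Thr activity, 1 mM orthovanadate added to the buffer. Expressed as % of untreated cells; at least four experiments.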

The species entered for data set [3] is Homo sapiens. The data set can be described thus: Suppression of okadaic acid-induced inhibition of PP1/PP2A in human SHSY-5Y cells at 0.1 uM using pNPP as substrate assessed as remaining Ser/Thr phosphatase activity incubated for 30 mins in presence of tyrosine phosphatase inhibitor sodium orthovanadate by colorimetric assay (reference value: 61 +/- 3%). The format is cell-based. In a few lines:
as §1

Data set [4] has as its system SH-SY5Y. The data set can be described thus: Neuroprotective activity in human SH-SY5Y cells assessed as reversal of okadaic acid-induced cytotoxicity at 0.1 uM preincubated for 24 hrs followed by […] by MTT assay. The data set is classed as functional.
The test system of data set [5] is Cortical neurone. The data set can be described thus: Neuroprotective activity in rat cortical motor neurons assessed as reversal of veratridine-induced cytotoxicity at 0.1 uM incubated for 24 hrs followed by coincubation with veratridine for 24 hrs by MTT assay. The format is functional.
For data set [6], the system named is SH-SY5Y. The data set can be described thus: Cytotoxicity against human SH-SY5Y cells assessed as reduction of cell viability at <10 uM incubated for 48 hrs by MTT assay. The data set is classed as cell-based. In a few lines: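 SH-SY5Y cells exposed to compounds for 48 h; viability read by MTT reduction (final 0.3 mg/mL, 2 h at 37 °C in the dark), formazan dissolved in DMSO, absorbance at 540 nm, expressed as % of untreated cells.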

The subject of data set [7] is Cortical neurone. The data set can be described thus: Cytotoxicity against rat cortical motor neurons assessed as reduction of cell viability at 1 uM incubated for 48 hrs by MTT assay. The format is cell-based. In a few lines:
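Rat cortical motor neurons in neurobasal medium with 2% B-27 on poly-D-lysine, grown 8−10 days to a dense network, then exposed to compound for 48 h. Viability read by MTT (0.3 mg/mL final, 30 min, 37 °C, dark), formazan dissolved in DMSO, absorbance 540 nm, expressed as % of untreated cells.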
A general note: Tetrazolium assays rely on reduction of a dye to a coloured formazan, in cell work by metabolically active cells.

Consider `Brc1ccc2c(c1)c(CN1CCCCC1)cn2CCCCN1CCCCC1`, for which the “inhibition (INH)” value in data set [1] worked out at 19%. Also, the Activity in data set [2] was 73%; in data set [3], 70%; in data set [4], 61%; in data set [5], 0%; in data set [6] it was “Non-Toxic”; in data set [7], “Toxic”.
